Measurements of several laboratories.
Each line is one published result; the experiments were not run side by side.
Cell line: MDA-MB-231
Observed: cell growth or viability

CC/C(=C(\c1ccccc1)c1ccc(OCCN(C)C)cc1)c1ccccc1  EC90 (ATP luminescence; 72 h): 33.4 µM
O=C(c1cc(Cc2n[nH]c(=O)c3ccccc23)ccc1F)N1CCN(C(=O)C2CC2)CC1  EC50 (ATP luminescence; 7 days): ~5 µM
CCOC(=O)C(C(C)=O)=C1Sc2nc3ccc(S(=O)(=O)N4CCCC4)cc3nc2S1  viability (MTT; 50 µM, 24 h): 8.1%
COc1cc2c(cc1O)CCN(Cc1cc(Cl)c(OC)c(OC)c1)C2  GI50 (WST-1; 96 h): 0.4 µM
COc1cc2c(cc1OS(N)(=O)=O)CCN(Cc1cccc([N+](=O)[O-])c1)C2  GI50 (WST-1; 96 h): 1.91 µM
Cc1ccc2nc(-c3ccc(F)cc3)[nH]c2c1  IC50 (MTT; 48 h): > 100 µM
COc1cc2c(cc1O)CCN(Cc1cccc(NC(C)=O)c1)C2  GI50 (WST-1; 96 h): > 100 µM
CCOc1cc(CN2CCc3cc(OS(N)(=O)=O)c(OC)cc3C2)cc(OCC)c1OCC  GI50 (WST-1; 96 h): 4.4 µM
COc1ccc(-c2nc3ccc(C)cc3[nH]2)cc1O  IC50 (MTT; 48 h): 55.1 µM
COc1cc2c(cc1O)CCN(Cc1cccc([N+](=O)[O-])c1)C2  GI50 (WST-1; 96 h): > 100 µM
CC(=O)O[C@H]1C(=O)[C@@]2(C)[C@H]([C@H](OC(=O)c3ccccc3)[C@]3(O)C[C@H](OC(=O)[C@H](O)[C@@H](NC(=O)c4ccccc4)c4ccccc4)C(C)=C1C3(C)C)[C@]1(OC(C)=O)CO[C@@H]1C[C@@H]2O  GI50 (WST-1; 96 h): 0.002 µM
COc1cc2c(cc1OS(N)(=O)=O)CCN(Cc1cccc(OC)c1OC)C2  GI50 (WST-1; 96 h): 0.888 µM
C=CCn1c(-c2ccc(OC)c(OC)c2)nc2ccccc21  IC50 (MTT): 31.2 µM
C[C@]12CCCN1CC1=NNC(=O)c3cc(F)cc4[nH]c2c1c34  EC50 (ATP luminescence; 7 days): ~9 µM
C[C@]12CC[C@@H]3c4ccc(O)cc4CC[C@H]3[C@@H]1CC[C@@H]2O  EC90 (ATP luminescence; 72 h): 40.1 µM
COc1cc2c(cc1OS(N)(=O)=O)CCN(Cc1cccc(O)c1)C2  GI50 (WST-1; 96 h): 41 µM
Cc1ccc2nc(-c3cc(Br)ccc3O)[nH]c2c1  IC50 (MTT; 48 h): 6.69 µM
N#CC(C(=O)Nc1cccc(C(F)(F)F)c1)=C1Sc2nc3ccc(S(=O)(=O)N4CCCC4)cc3nc2S1  viability (MTT; 100 µM, 24 h): 12.9%
c1ccc2[nH]c(-c3ccc4c(c3)OCO4)nc2c1  IC50 (MTT; 48 h): > 100 µM
COc1ccc(-c2cn(-c3cc(=O)oc4ccc(Br)cc34)nn2)cc1  CC50 (imaging; 72 h): 10.7 µM
COc1cc2c(cc1OS(N)(=O)=O)CCN(Cc1cccc(OS(N)(=O)=O)c1)C2  GI50 (WST-1; 96 h): 34.9 µM
c1ccc2[nH]c(-c3ccncc3)nc2c1  IC50 (MTT; 48 h): > 100 µM
COc1cccc2c1C(=O)c1c(O)c3c(c(O)c1C2=O)C[C@@](O)(C(=O)CO)C[C@@H]3O[C@H]1C[C@H](N)[C@H](O)[C@H](C)O1  viability (MTT; 100 µM, 24 h): 4.1%
CCOc1cccc(CN2CCc3cc(O)c(OC)cc3C2)c1  GI50 (WST-1; 96 h): > 100 µM
COc1cccc(-c2nc3ccccc3n2Cc2ccccc2)c1  IC50 (MTT): 43.3 µM
COc1cc2c(cc1O)CCN(Cc1cccc(OC)c1OC)C2  GI50 (WST-1; 96 h): > 100 µM
O=C1CCCCC1=C1Sc2nc3ccc(S(=O)(=O)N4CCCC4)cc3nc2S1  viability (MTT; 3.125 µM, 24 h): 69.8%
Cc1ccc2nc(-c3ccc(Cl)c(Cl)c3)[nH]c2c1  IC50 (MTT; 48 h): 60.2 µM
